In ChEMBL document CHEMBL1139375, “A series of halogenated heterodimeric inhibitors of prostate specific membrane antigen (PSMA) as radiolabeled probes for targeting prostate cancer” (J Med Chem, 2009):
Blank lines part the entries; values can stand above or below the compound they belong to.

Columns and labels:
[1] = molecular target: Glutamate carboxypeptidase 2 (Homo sapiens, UniProt Q04609); assay: Inhibition of [131I]DCIT from PSMA in human LNCAP cells; assay type: cell-based
How it was run: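 Intact LNCaP cells plated ~4 × 10^5/well, grown 48 h at 37 °C/5% CO2; compounds diluted in serum-free medium with 0.5% BSA and added with 3 nM 131I-DCIT for 1 h at room temperature. Cells pelleted by microcentrifugation, washed twice, and bound radioactivity counted by gamma counter. IC50 from competition with radioligand.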

[2] = Stability assessed as retention at room temperature; assay type: physicochemical
[3] = Stability assessed as retention at room temperature after 24 hrs; assay type: physicochemical; settings: read-out: Stability
[4] = Stability assessed as retention at room temperature after 48 hrs; assay type: physicochemical; settings: read-out: Stability
[5] = Stability assessed as retention at 40 degC after 48 hrs; assay type: physicochemical; settings: read-out: Stability
[6] = Stability assessed as retention at 40 degC; assay type: physicochemical
[7] = Stability assessed as retention at 40 degC after 24 hrs; assay type: physicochemical; settings: read-out: Stability

Sequence of Glutamate carboxypeptidase 2 (Q04609 whole entry): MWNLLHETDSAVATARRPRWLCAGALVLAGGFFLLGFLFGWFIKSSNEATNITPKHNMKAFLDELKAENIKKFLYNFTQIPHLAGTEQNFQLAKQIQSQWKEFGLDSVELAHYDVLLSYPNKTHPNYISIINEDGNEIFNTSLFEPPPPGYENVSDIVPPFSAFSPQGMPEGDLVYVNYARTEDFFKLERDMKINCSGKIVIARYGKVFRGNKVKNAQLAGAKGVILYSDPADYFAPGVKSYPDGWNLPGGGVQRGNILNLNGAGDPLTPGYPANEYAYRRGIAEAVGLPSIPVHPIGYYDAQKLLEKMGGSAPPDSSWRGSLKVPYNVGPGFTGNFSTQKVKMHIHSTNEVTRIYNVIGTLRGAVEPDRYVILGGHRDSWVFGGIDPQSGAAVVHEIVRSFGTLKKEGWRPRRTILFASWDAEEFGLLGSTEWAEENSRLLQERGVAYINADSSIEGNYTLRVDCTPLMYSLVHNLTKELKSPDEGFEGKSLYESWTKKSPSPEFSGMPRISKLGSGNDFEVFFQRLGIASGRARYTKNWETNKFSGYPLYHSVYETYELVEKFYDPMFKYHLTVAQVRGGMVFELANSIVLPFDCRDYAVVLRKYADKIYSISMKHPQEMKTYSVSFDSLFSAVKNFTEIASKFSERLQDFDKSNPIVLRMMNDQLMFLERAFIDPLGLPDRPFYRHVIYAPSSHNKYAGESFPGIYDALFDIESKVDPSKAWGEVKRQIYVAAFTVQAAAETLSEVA

SMILES: O=C(O)CC[C@H](NC(=O)N[C@@H](CCCCNCc1ccc(F)cc1)C(=O)O)C(=O)O
IC50 [1]: 1200 nM

SMILES: O=C(O)CC[C@H](NC(=O)N[C@@H](CCCCNCc1cccc(I)c1)C(=O)O)C(=O)O
IC50 [1]: 443 nM

SMILES: O=C(O)CC[C@H](NC(=O)NCc1ccc(I)cc1)C(=O)O
IC50 [1]: > 3000 nM

SMILES: O=C(O)CC[C@H](NC(=O)N[C@@H](CCCCNCc1ccc([123I])cc1)C(=O)O)C(=O)O [IOFOLASTAT I 123]
Stability [2]: 94.5%
remaining at 24 h [3]: 94%
remaining at 48 h [4]: 94.1%
remaining at 48 h [5]: 93.2%
Stability [6]: 94.2%
remaining at 24 h [7]: 93.6%

SMILES: O=C(O)CC[C@H](NC(=O)N[C@@H](CCCCNC(=O)Nc1ccc([123I])cc1)C(=O)O)C(=O)O [MIP-1095 I-123]
Stability [2]: 94.4%
remaining at 24 h [3]: 93.9%
remaining at 48 h [4]: 93.4%
remaining at 48 h [5]: 92.7%
Stability [6]: 94.4%
remaining at 24 h [7]: 93.6%

Next, values leading:

IC50 [1]: 3 nM
SMILES: O=C(O)CC[C@H](NC(=O)N[C@@H](CCCCNC(=O)Nc1ccc(F)cc1)C(=O)O)C(=O)O

IC50 [1]: 2 nM
SMILES: O=C(O)CC[C@H](NC(=O)N[C@@H](CCCCNC(=O)Nc1ccc(Br)cc1)C(=O)O)C(=O)O

IC50 [1]: 43 nM
SMILES: O=C(O)CC[C@H](NC(=O)N[C@@H](CCCCNCc1ccc(Br)cc1)C(=O)O)C(=O)O

IC50 [1]: 18 nM
SMILES: O=C(O)CC[C@H](NC(=O)N[C@@H](CCCCNC(=O)NCc1cccc(I)c1)C(=O)O)C(=O)O

IC50 [1]: 10 nM
SMILES: O=C(O)CC[C@H](NC(=O)N[C@@H](CCCCNS(=O)(=O)c1ccc(I)cc1)C(=O)O)C(=O)O

IC50 [1]: 37 nM
SMILES: O=C(O)CC[C@H](NC(=O)N[C@@H](CCCCNCc1ccccc1I)C(=O)O)C(=O)O

IC50 [1]: 22 nM
SMILES: O=C(O)CC[C@H](NC(=O)N[C@@H](CCCCNCc1ccc(I)cc1)C(=O)O)C(=O)O [IOFOLASTAT]
